ChEMBL document CHEMBL4619808, “Tailoring the Physicochemical Properties of Antimicrobial Peptides onto a Thiazole-Based γ-Peptide Foldamer” (J Med Chem, 2020)
In brackets after ≈: the same amount, converted by molar mass.

Columns and labels:
Enterococcus faecalis [1] = test: Microbicidal activity against Enterococcus faecalis ATCC 29121 assessed as inhibition of colony growth incubated for 24 hrs followed by replating and further incubated for 24 hrs; assay type: functional; conditions: ATCC 29121, 24 h
Bacillus subtilis [2] = test: Antimicrobial activity against Bacillus subtilis ATCC 6633 assessed as inhibition of microbial growth incubated for 24 hrs; assay type: functional; conditions: ATCC 6633, 24 h
Outline: (§1)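 Broth microdilution. Strains grown overnight on TSA at 37°C, suspended to 10⁸ CFU/mL in Tryptone-Sel, then diluted to 10⁶ CFU/mL in double-strength Mueller-Hinton broth. Two-fold serial dilutions in sterile water (pH 7.4–7.7) mixed 1:1 with inoculum. Incubation 24 h at 37°C. MIC is the lowest concentration inhibiting growth. Duplicate wells, three independent experiments.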

Staphylococcus aureus [3] = test: Antimicrobial activity against Staphylococcus aureus ATCC 6538 assessed as inhibition of microbial growth incubated for 24 hrs; assay type: functional; conditions: ATCC 6538, 24 h; outline: as §1
Escherichia coli [4] = test: Antimicrobial activity against Escherichia coli ATCC 8739 assessed as inhibition of microbial growth incubated for 24 hrs; assay type: functional; conditions: ATCC 8739, 24 h; outline: as §1
Candida albicans [5] = test: Microbicidal activity against Candida albicans ATCC 10231 assessed as inhibition of colony growth incubated for 48 hrs followed by replating and further incubated for 48 hrs; assay type: functional; conditions: ATCC 10231, 48 h
Staphylococcus aureus [6] = test: Microbicidal activity against Staphylococcus aureus ATCC 6538 assessed as inhibition of colony growth incubated for 24 hrs followed by replating and further incubated for 24 hrs; assay type: functional; conditions: ATCC 6538, 24 h
Bacillus subtilis [7] = test: Microbicidal activity against Bacillus subtilis ATCC 6633 assessed as inhibition of colony growth incubated for 24 hrs followed by replating and further incubated for 24 hrs; assay type: functional; conditions: ATCC 6633, 24 h
Pseudomonas aeruginosa [8] = test: Antimicrobial activity against Pseudomonas aeruginosa ATCC 9027 assessed as inhibition of microbial growth incubated for 24 hrs; assay type: functional; conditions: ATCC 9027, 24 h; outline: as §1
[9] = Hemolytic activity in human RBC assessed as induction of hemolysis incubated for 1 hr; assay type: cell-based, Erythrocyte; conditions: red blood cells (erythrocytes), read-out: HD50
Outline: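 Human RBCs washed in PBS and used at 5% packed cell volume, mixed 1:1 with two-fold serial dilutions in PBS (pH 7.4–7.7). Incubation 1 h at 37°C, then centrifugation at 1500g for 10 min at 5°C. Supernatant absorbance read at 490 nm against PBS (0%) and 1% SDS/Tris (100%) controls. HC50 from three independent experiments, double duplicate.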

Escherichia coli [10] = test: Microbicidal activity against Escherichia coli ATCC 8739 assessed as inhibition of colony growth incubated for 24 hrs followed by replating and further incubated for 24 hrs; assay type: functional; conditions: ATCC 8739, 24 h
Candida albicans [11] = test: Antimicrobial activity against Candida albicans ATCC 10231 assessed as inhibition of microbial growth incubated for 48 hrs; assay type: functional; conditions: ATCC 10231, 48 h
Outline: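 C. albicans grown 48 h on Sabouraud at 20–25°C, suspended to 10⁸ CFU/mL, then diluted to 10⁶ CFU/mL in double-strength Mueller-Hinton broth. Two-fold serial dilutions in water (pH 7.4–7.7) mixed 1:1 with inoculum. Incubation 48 h at 25°C. MIC is the lowest concentration inhibiting growth. Duplicate wells, three independent experiments.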

Enterococcus faecalis [12] = test: Antimicrobial activity against Enterococcus faecalis ATCC 29121 assessed as inhibition of microbial growth incubated for 24 hrs; assay type: functional; conditions: ATCC 29121, 24 h; outline: as §1
Pseudomonas aeruginosa [13] = test: Microbicidal activity against Pseudomonas aeruginosa ATCC 9027 assessed as inhibition of colony growth incubated for 24 hrs followed by replating and further incubated for 24 hrs; assay type: functional; conditions: ATCC 9027, 24 h

| Structure (SMILES) | MIC (Bacillus subtilis [2]) | MIC (Staphylococcus aureus [3]) | MIC (Escherichia coli [4]) | MIC (Pseudomonas aeruginosa [8]) | MIC (Candida albicans [11]) | MIC (Enterococcus faecalis [12]) | MBC (Enterococcus faecalis [1]) | MBC (Candida albicans [5]) | MBC (Staphylococcus aureus [6]) | MBC (Bacillus subtilis [7]) | HC50 at 1 h [9] | MBC (Escherichia coli [10]) | MBC (Pseudomonas aeruginosa [13]) |
| --- | --- | --- | --- | --- | --- | --- | --- | --- | --- | --- | --- | --- | --- |
| CC(=O)N[C@@H](CCCCN)c1nc(C)sc1C(=O)N[C@@H](C)c1nc(C)sc1C(=O)N[C@@H](C)c1nc(CCCCN)sc1C(=O)N[C@@H](C)c1nc(C)sc1C(=O)N[C@@H](C)c1nc(CCCCN)sc1C(=O)N[C@@H](CCCCN)c1nc(C)sc1C(=O)N[C@@H](C)c1nc(CCCCN)sc1C(=O)N[C@@H](CCCCN)c1nc(C)sc1C(=O)N[C@@H](C)c1nc(C)sc1C(=O)N[C@@H](C)c1nc(C)sc1C(=O)N[C@@H](C)c1nc(CCCCN)sc1C(=O)N[C@@H](CCCCN)c1nc(C)sc1C(N)=O | 0.8 µM | 100 µM | 5.2 µM | 100 µM | 50 µM | > 150 µM | > 150 µM | 62.5 µM (≈ 158 µg/mL) | > 100 µM | 0.8 µM (≈ 2.03 µg/mL) | > 100 µM | 8.3 µM (≈ 21 µg/mL) | > 100 µM |
| CC(=O)N[C@@H](CCCNC(=N)N)c1nc(C)sc1C(=O)N[C@@H](C)c1nc(CCCNC(=N)N)sc1C(=O)N[C@@H](C)c1nc(C)sc1C(=O)N[C@@H](CCCNC(=N)N)c1nc(C)sc1C(=O)N[C@@H](C)c1nc(CCCNC(=N)N)sc1C(=O)N[C@@H](C)c1nc(C)sc1C(=O)N[C@@H](CCCNC(=N)N)c1nc(C)sc1C(=O)N[C@@H](C)c1nc(CCCNC(=N)N)sc1C(=O)N[C@@H](C)c1nc(C)sc1C(N)=O | 0.5 µM | 14.6 µM | 0.8 µM | 54 µM | 9.4 µM | 100 µM | > 100 µM | 12.5 µM (≈ 26 µg/mL) | 16.5 µM (≈ 34.4 µg/mL) | 0.5 µM (≈ 1.04 µg/mL) | > 100 µM | 0.8 µM (≈ 1.67 µg/mL) | 100 µM (≈ 208 µg/mL) |
| CC(=O)N[C@@H](CCCCN)c1nc(C)sc1C(=O)N[C@@H](CC(C)C)c1nc(CCCCN)sc1C(=O)N[C@@H](C)c1nc(CC(C)C)sc1C(=O)N[C@@H](CCCCN)c1nc(C)sc1C(=O)N[C@@H](CC(C)C)c1nc(CCCCN)sc1C(=O)N[C@@H](C)c1nc(CC(C)C)sc1C(=O)N[C@@H](CCCCN)c1nc(C)sc1C(=O)N[C@@H](CC(C)C)c1nc(CCCCN)sc1C(=O)N[C@@H](C)c1nc(CC(C)C)sc1C(=O)N[C@@H](CCCCN)c1nc(C)sc1C(=O)N[C@@H](CC(C)C)c1nc(CCCCN)sc1C(=O)N[C@@H](C)c1nc(CC(C)C)sc1C(N)=O | 4.2 µM | 16.7 µM | 14.6 µM | 14.6 µM | 25 µM | 10.4 µM | 12.5 µM (≈ 35.9 µg/mL) | 25 µM (≈ 71.8 µg/mL) | 25 µM (≈ 71.8 µg/mL) | 6.2 µM (≈ 17.8 µg/mL) | > 100 µM | 16.5 µM (≈ 47.4 µg/mL) | 19 µM (≈ 54.6 µg/mL) |
| CC(=O)N[C@@H](CCCCN)c1nc(C)sc1C(=O)N[C@@H](C)c1nc(CCCCN)sc1C(=O)N[C@@H](C)c1nc(C)sc1C(=O)N[C@@H](CCCCN)c1nc(C)sc1C(=O)N[C@@H](C)c1nc(CCCCN)sc1C(=O)N[C@@H](C)c1nc(C)sc1C(N)=O | 30 µM | > 150 µM | > 150 µM | > 150 µM | 62.5 µM | > 150 µM | > 150 µM | 130 µM (≈ 169 µg/mL) | > 150 µM | 30 µM (≈ 38.9 µg/mL) | > 100 µM | > 150 µM | > 150 µM |
| CC[C@H](C)[C@H](NC(=O)CN)C(=O)NCC(=O)N[C@@H](C)C(=O)N[C@H](C(=O)N[C@@H](CC(C)C)C(=O)N[C@@H](CCCCN)C(=O)N[C@H](C(=O)N[C@@H](CC(C)C)C(=O)N[C@H](C(=O)N[C@H](C(=O)NCC(=O)N[C@@H](CC(C)C)C(=O)N1CCC[C@H]1C(=O)N[C@@H](C)C(=O)N[C@@H](CC(C)C)C(=O)N[C@H](C(=O)N[C@@H](CO)C(=O)N[C@@H](Cc1c[nH]c2ccccc12)C(=O)N[C@H](C(=O)N[C@@H](CCCCN)C(=O)N[C@@H](CCCNC(=N)N)C(=O)N[C@@H](CCCCN)C(=O)N[C@@H](CCCNC(=N)N)C(=O)N[C@@H](CCC(N)=O)C(=O)N[C@@H](CCC(N)=O)C(N)=O)[C@@H](C)CC)[C@@H](C)CC)[C@@H](C)O)[C@@H](C)O)C(C)C)C(C)C [MELITTIN] |  |  |  |  | 1.6 µM | 1.6 µM | 1.6 µM (≈ 4.55 µg/mL) | 1.6 µM (≈ 4.55 µg/mL) | 1.2 µM (≈ 3.42 µg/mL) | 1.1 µM (≈ 3.13 µg/mL) |  | 4.7 µM (≈ 13.4 µg/mL) | 3.1 µM (≈ 8.82 µg/mL) |
| CC(=O)N[C@@H](CCCCN)c1nc(C)sc1C(=O)N[C@@H](C)c1nc(CCCCN)sc1C(=O)N[C@@H](C)c1nc(C)sc1C(=O)N[C@@H](CCCCN)c1nc(C)sc1C(=O)N[C@@H](C)c1nc(CCCCN)sc1C(=O)N[C@@H](C)c1nc(C)sc1C(=O)N[C@@H](CCCCN)c1nc(C)sc1C(=O)N[C@@H](C)c1nc(CCCCN)sc1C(=O)N[C@@H](C)c1nc(C)sc1C(N)=O | 0.8 µM | > 150 µM | 5.2 µM | 42 µM | 10.4 µM | > 150 µM | > 150 µM | 10.4 µM (≈ 19.9 µg/mL) | > 150 µM | 0.8 µM (≈ 1.53 µg/mL) | > 100 µM | 7.3 µM (≈ 14 µg/mL) | 83 µM (≈ 159 µg/mL) |

More lines, main results first:

| MIC (Bacillus subtilis [2]) | MIC (Staphylococcus aureus [3]) | MIC (Escherichia coli [4]) | MIC (Pseudomonas aeruginosa [8]) | MIC (Candida albicans [11]) | MIC (Enterococcus faecalis [12]) | Structure (SMILES) | MBC (Enterococcus faecalis [1]) | MBC (Candida albicans [5]) | MBC (Staphylococcus aureus [6]) | MBC (Bacillus subtilis [7]) | HC50 at 1 h [9] | MBC (Escherichia coli [10]) | MBC (Pseudomonas aeruginosa [13]) |
| --- | --- | --- | --- | --- | --- | --- | --- | --- | --- | --- | --- | --- | --- |
| > 150 µM | > 150 µM | > 150 µM | > 150 µM | > 150 µM | > 150 µM | CC(=O)N[C@@H](CCCCN)c1nc(C)sc1C(=O)N[C@@H](C)c1nc(CCCCN)sc1C(=O)N[C@@H](C)c1nc(C)sc1C(N)=O | > 150 µM | > 150 µM | > 150 µM | > 150 µM | > 100 µM | > 150 µM | > 150 µM |
| 0.5 µM | 26 µM | 1.6 µM | 3.9 µM | 3.7 µM | > 150 µM | CC(=O)N[C@@H](CCCCN)c1nc(C)sc1C(=O)N[C@@H](C)c1nc(CCCCN)sc1C(=O)N[C@@H](C)c1nc(C)sc1C(=O)N[C@@H](CCCCN)c1nc(C)sc1C(=O)N[C@@H](C)c1nc(CCCCN)sc1C(=O)N[C@@H](C)c1nc(C)sc1C(=O)N[C@@H](CCCCN)c1nc(C)sc1C(=O)N[C@@H](C)c1nc(CCCCN)sc1C(=O)N[C@@H](C)c1nc(C)sc1C(=O)N[C@@H](CCCCN)c1nc(C)sc1C(=O)N[C@@H](C)c1nc(CCCCN)sc1C(=O)N[C@@H](C)c1nc(C)sc1C(N)=O | > 150 µM | 3.7 µM (≈ 9.38 µg/mL) | 57 µM (≈ 144 µg/mL) | 0.5 µM (≈ 1.27 µg/mL) | > 100 µM | 1.6 µM (≈ 4.06 µg/mL) | 5.2 µM (≈ 13.2 µg/mL) |
| 0.5 µM | 3.1 µM | 23 µM | > 100 µM | 25 µM | 3.1 µM | CC(=O)N[C@@H](CCCNC(=N)N)c1nc(C)sc1C(=O)N[C@@H](C)c1nc(C)sc1C(=O)N[C@@H](C)c1nc(C)sc1C(=O)N[C@@H](CCCNC(=N)N)c1nc(C)sc1C(=O)N[C@@H](C)c1nc(C)sc1C(=O)N[C@@H](C)c1nc(C)sc1C(=O)N[C@@H](CCCNC(=N)N)c1nc(C)sc1C(=O)N[C@@H](C)c1nc(C)sc1C(=O)N[C@@H](C)c1nc(C)sc1C(=O)N[C@@H](CCCNC(=N)N)c1nc(C)sc1C(=O)N[C@@H](C)c1nc(C)sc1C(=O)N[C@@H](C)c1nc(C)sc1C(N)=O | 11.5 µM (≈ 27.8 µg/mL) | 50 µM (≈ 121 µg/mL) | 8.3 µM (≈ 20.1 µg/mL) | 0.5 µM (≈ 1.21 µg/mL) | 46 µM | 30 µM (≈ 72.5 µg/mL) |  |
